Experimental findings from ChEMBL document CHEMBL1125784, “Geiparvarin analogues. 2. Synthesis and cytostatic activity of 5-(4-arylbutadienyl)-3(2H)-furanones and of N-substituted 3-(4-oxo-2-furanyl)-2-buten-2-yl carbamates” (J Med Chem, 1991) are described below.

What all share (type): functional, cell-based
The test system of experiment [1] is MT4. Description: Inhibitory activity against proliferation of human T-lymphocyte MT-4 tumor cell line. Summed up:
(§1)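 MT-4 cells in growth medium, plated at 6.25×10^4 cells/well with serial compound concentrations. Incubation was 72 h at 37 °C, humidified and CO2-controlled, then cells were counted electronically (Coulter). IC50 is the concentration lowering viable cell number by 50%.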

For experiment [2], the system named is L1210. Description: Inhibitory activity against proliferation of murine leukemia L1210 tumor cell line. As to conditions: Mus musculus. Summed up:
(§2)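 L1210 cells in growth medium, seeded at 5×10^4 cells/well with a range of test compound concentrations, grown 48 h at 37 °C in humidified CO2-controlled air. Cells were counted in a Coulter counter. IC50 is the concentration reducing viable cell number by 50%.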

For experiment [3], the system named is MOLT-4F. Description: Inhibitory activity against proliferation of human T-lymphoblast Molt/4F tumor cell line. Summed up:
(§3)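 Molt/4F or FM3A cells were suspended in growth medium and plated at 5×10^4 cells/well with varying compound concentrations. They proliferated 72 h at 37 °C in a humidified, CO2-controlled atmosphere before Coulter-counter enumeration. IC50 is the concentration giving a 50% drop in viable cell count.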

Experiment [4] concerns FM3A. Nature of the experiment: Inhibitory activity against proliferation of murine mammary carcinoma FM3A tumor cell line. As to conditions: Mus musculus. Summed up: as §3
For experiment [5], the system named is FM3A. Nature of the experiment: Inhibitory activity against proliferation of murine (FM3A) tumor cell. As to conditions: Mus musculus. Summed up: as §3
Experiment [6] concerns L1210. Description: Inhibitory activity against proliferation of murine (L1210) tumor cell. As to conditions: Mus musculus. Summed up: as §2
The subject of experiment [7] is MOLT-4F. Nature of the experiment: Inhibitory activity against proliferation of human(Molt/4F) tumor cell. Summed up: as §3
For experiment [8], the system named is MT4. Description: Inhibitory activity against proliferation of human(MT-4) tumor cell. Summed up:
as §1

≈ marks a conversion by molar mass, not a printed value. Some results are limits rather than exact numbers.

By IC50 is commonly meant the concentration needed to halve the response being measured. Turning to `COc1ccc(/C=C/C=C(\C)C2=CC(=O)C(C)(C)O2)cc1`, the half-inhibitory concentration (IC50) turned out to be 5.7 µg/mL (≈ 20 µM) in the experiment on MT4 [1], 18 µg/mL (≈ 63.3 µM) in the experiment on L1210 [2], 10 µg/mL (≈ 35.2 µM) with MOLT-4F [3] and 25 µg/mL (≈ 87.9 µM) in the experiment with FM3A [4].
As for `COc1cc2ccc(=O)oc2cc1OC/C=C(\C)C1=CC(=O)C(C)(C)O1`, the IC50 came out at 3.9 µg/mL (≈ 10.9 µM) in the experiment on FM3A [5], 2 µg/mL (≈ 5.61 µM) in the experiment on L1210 [6], 2.9 µg/mL (≈ 8.14 µM) with MOLT-4F [7] and 0.6 µg/mL (≈ 1.68 µM) with MT4 [8].
For `C/C(=C\COC(=O)NC(C)C)C1=CC(=O)C(C)(C)O1`, the 50% inhibitory concentration (IC50) in the experiment with MT4 [1] worked out at 2.3 µg/mL (≈ 8.6 µM); with L1210 [2], 4.9 µg/mL (≈ 18.3 µM); in the experiment on MOLT-4F [3] it was 6.6 µg/mL (≈ 24.7 µM); in the experiment with FM3A [4] it was 7.2 µg/mL (≈ 26.9 µM).
Turning to `C/C(=C\COC(=O)NC1CCCCC1)C1=CC(=O)C(C)(C)O1`, the IC50 in the experiment with MT4 [1] was 2.4 µg/mL (≈ 7.81 µM); in the experiment with L1210 [2], 3.7 µg/mL (≈ 12 µM); in the experiment on MOLT-4F [3], 3.4 µg/mL (≈ 11.1 µM); in the experiment with FM3A [4], 13 µg/mL (≈ 42.3 µM).
Turning to `C/C(=C\C=C/C1CCCCC1)C1=CC(=O)C(C)(C)O1`, the IC50 in the experiment on MT4 [1] was 8.4 µg/mL (≈ 32.3 µM); in the experiment with L1210 [2], 23 µg/mL (≈ 88.3 µM); with MOLT-4F [3], 7.1 µg/mL (≈ 27.3 µM); in the experiment on FM3A [4], 10.8 µg/mL (≈ 41.5 µM).
Take `C/C(=C\C=C\c1ccc2ccc(=O)oc2c1)C1=CC(=O)C(C)(C)O1`: the half-maximal inhibitory concentration (IC50) in the experiment on FM3A [5] is > 100 µg/mL; with L1210 [6], 63 µg/mL (≈ 195 µM); with MOLT-4F [7], 13 µg/mL (≈ 40.3 µM); with MT4 [8] it was 2.9 µg/mL (≈ 9 µM).
Take `C/C(=C\C=C\c1ccccc1)C1=CC(=O)C(C)(C)O1`: the IC50 with MT4 [1] was 6.5 µg/mL (≈ 25.6 µM); with L1210 [2], 14 µg/mL (≈ 55 µM); in the experiment with MOLT-4F [3], 14 µg/mL (≈ 55 µM); in the experiment on FM3A [4], 15 µg/mL (≈ 59 µM).
Take `CCCCCCCCNC(=O)OC/C=C(\C)C1=CC(=O)C(C)(C)O1`: the IC50 was found to be 7.1 µg/mL (≈ 21 µM) in the experiment with FM3A [5], 2 µg/mL (≈ 5.93 µM) in the experiment with L1210 [6], 1.7 µg/mL (≈ 5.04 µM) in the experiment on MOLT-4F [7] and 1.3 µg/mL (≈ 3.85 µM) with MT4 [8].
The corresponding values for `C/C(=C\COC(=O)NCCCl)C1=CC(=O)C(C)(C)O1` are 20.8 µg/mL (≈ 72.3 µM), 5.1 µg/mL (≈ 17.7 µM), 10.7 µg/mL (≈ 37.2 µM) and 6.4 µg/mL (≈ 22.2 µM).
For the compound `C/C(=C\COC(=O)NCc1ccccc1)C1=CC(=O)C(C)(C)O1`, the IC50 in the experiment on MT4 [1] was 2 µg/mL (≈ 6.34 µM); in the experiment on L1210 [2], 4.7 µg/mL (≈ 14.9 µM); in the experiment on MOLT-4F [3], 6 µg/mL (≈ 19 µM); in the experiment with FM3A [4], 8.1 µg/mL (≈ 25.7 µM).
Take `C/C(=C\COC(=O)Nc1ccccc1)C1=CC(=O)C(C)(C)O1`: the IC50 in the experiment on MT4 [1] was 103 µg/mL (≈ 342 µM); in the experiment on L1210 [2], > 200 µg/mL; with MOLT-4F [3] it was > 200 µg/mL; with FM3A [4], > 200 µg/mL.
Regarding `CCCCNC(=O)OC/C=C(\C)C1=CC(=O)C(C)(C)O1`, the IC50 in the experiment on MT4 [1] is 1.2 µg/mL (≈ 4.27 µM); with L1210 [2] it was 2.6 µg/mL (≈ 9.24 µM); with MOLT-4F [3] it was 5.3 µg/mL (≈ 18.8 µM); in the experiment on FM3A [4] it was 7.7 µg/mL (≈ 27.4 µM).
Turning to `C/C(=C\COC(=O)NC(C)(C)C)C1=CC(=O)C(C)(C)O1`, the half-inhibitory concentration (IC50) was 2.1 µg/mL (≈ 7.46 µM) in the experiment with MT4 [1], 4.1 µg/mL (≈ 14.6 µM) in the experiment on L1210 [2], 6.1 µg/mL (≈ 21.7 µM) in the experiment on MOLT-4F [3] and 7.1 µg/mL (≈ 25.2 µM) in the experiment on FM3A [4].
Consider `C=CCNC(=O)OC/C=C(\C)C1=CC(=O)C(C)(C)O1`, for which the IC50 in the experiment on MT4 [1] was determined as 2.8 µg/mL (≈ 10.6 µM); with L1210 [2], 6.2 µg/mL (≈ 23.4 µM); in the experiment with MOLT-4F [3] it was 7.7 µg/mL (≈ 29 µM); in the experiment with FM3A [4] it was 7.6 µg/mL (≈ 28.6 µM).
